Published values collected from several papers.
Compare with care: the assays were run in different laboratories.
Target: Ephrin type-A receptor 3 (EPHA3, Homo sapiens, UniProt P29320)
Sequence (P29320 21-983, as in one of the studies): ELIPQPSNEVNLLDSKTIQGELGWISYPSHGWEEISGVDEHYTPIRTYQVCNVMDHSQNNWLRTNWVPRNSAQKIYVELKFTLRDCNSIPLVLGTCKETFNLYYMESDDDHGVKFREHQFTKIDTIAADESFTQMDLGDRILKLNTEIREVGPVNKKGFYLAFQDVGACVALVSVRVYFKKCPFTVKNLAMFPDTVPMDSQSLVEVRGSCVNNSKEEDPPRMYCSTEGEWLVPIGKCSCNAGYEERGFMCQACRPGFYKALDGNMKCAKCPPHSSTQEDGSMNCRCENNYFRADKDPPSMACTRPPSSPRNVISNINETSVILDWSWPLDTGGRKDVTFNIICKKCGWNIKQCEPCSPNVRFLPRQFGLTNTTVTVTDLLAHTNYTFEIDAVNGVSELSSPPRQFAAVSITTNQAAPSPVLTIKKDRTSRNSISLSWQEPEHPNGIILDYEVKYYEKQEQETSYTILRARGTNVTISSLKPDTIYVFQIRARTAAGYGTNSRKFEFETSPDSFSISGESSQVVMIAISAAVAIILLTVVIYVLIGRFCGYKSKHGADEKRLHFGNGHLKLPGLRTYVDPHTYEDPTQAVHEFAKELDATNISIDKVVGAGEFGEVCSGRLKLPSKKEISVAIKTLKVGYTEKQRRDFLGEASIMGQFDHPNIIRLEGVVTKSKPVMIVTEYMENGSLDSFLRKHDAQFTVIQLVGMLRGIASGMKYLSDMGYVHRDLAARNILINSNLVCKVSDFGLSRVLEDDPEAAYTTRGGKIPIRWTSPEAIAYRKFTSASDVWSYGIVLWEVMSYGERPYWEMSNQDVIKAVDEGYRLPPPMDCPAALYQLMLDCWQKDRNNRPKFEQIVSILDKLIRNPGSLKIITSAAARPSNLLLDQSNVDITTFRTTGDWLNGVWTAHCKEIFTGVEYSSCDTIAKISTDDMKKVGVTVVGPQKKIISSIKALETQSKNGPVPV

SMILES | assay | setting | endpoint | value
COc1cc(Nc2ncc(F)c(Nc3ccc4c(n3)NC(=O)C(C)(C)O4)n2)cc(OC)c1OC | binding, competition with immobilised ligand | 10 µM | inhibition | 90%
Cc1nn(C)cc1-c1nc2c(N3CCN(Cc4ccc(Cl)cc4)CC3)c(Cl)cnc2[nH]1 | binding, competition with immobilised ligand | 1 µM | remaining binding | 100%
Cn1cncc1[C@](O)(COc1ccc(C#N)cc1-c1ccc(OC(F)(F)F)cc1)c1ccc(C#N)cc1 | cell-free assay, competition with immobilised ligand | 1 µM | remaining binding | 90%
COc1ncccc1-c1cnn2ccc(N3CCN(C(=O)OC(C)C)CC3)nc12 | binding, competition with immobilised ligand | 1 µM | remaining binding | 83%
Cn1cc(-c2cccc(N3CCc4c(sc5c4CC(C)(C)C5)C3=O)c2CO)cc(Nc2ccncn2)c1=O | enzyme activity, inhibitor | 1 µM | inhibition | -7%
N#CC1(c2ccccn2)CCN(Cc2cc(C(=O)O)c(=O)n3ccccc23)CC1 | cell-free assay, competition with immobilised ligand | 1 µM | remaining binding | 75%
O=c1[nH]c2ccccc2n1C1CCN(Cc2ccc(-c3[nH]c4cc5ncnc5cc4nc3-c3ccccc3)cc2)CC1 | cell-free assay | 0.5 µM | remaining signal | 71.9%
Cn1cc(-c2cc(F)cc(N3CCn4c(cc5c4CCCC5)C3=O)c2CO)cc(Nc2ccc(N3CCN(C4COC4)CC3)cn2)c1=O | enzyme activity, inhibitor | 0.1 µM | inhibition | 10%
Nc1ncc(-c2nc(N3CCOCC3)nc(N3CCOCC3)n2)c(C(F)F)n1 | cell-free assay, competition with immobilised ligand | 10 µM | remaining binding | 69%
CC(C)(C)c1cc(C=C(C#N)C#N)cc(Br)c1O | enzyme activity, inhibitor | 0.5 µM | remaining activity | 102%
